Test results published in publication PMC7106486 (Science translational medicine, 2019).

Columns and labels:
[1] = test system: S. aureus USA300 LAC agr type I P3-YFP; experiment: S. aureus agr activity, P3-YFP reporter, in vitro; assay type: cell-based; details: synthetic peptide, overnight culture
[2] = test system: murine back skin treated with S. aureus; experiment: Transepidermal water loss; assay type: in vivo, mouse C57BL/6; details: synthetic autoinducing peptide 10 μg with S. aureus 1 × 10^7 CFU, 48 hours
Summary of the method: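 Back skin of 8-week male C57BL/6 mice depilated (shave plus Nair 2 min), allowed 48 h barrier recovery. S. aureus USA300 LAC agr type I (1 × 10^7 CFU, 100 μl 3% TSB) plus synthetic autoinducing peptide (10 μg, DMSO) applied on 2-cm2 gauze under Tegaderm for 48 h. Transepidermal water loss measured by Tewameter on treated skin; n = 5.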

[3] = test system: Klk6 and cytokine (Il6, Il17a, Il17f) mRNA in murine skin; experiment: Klk6 and cytokine mRNA expression on murine skin; assay type: in vivo, mouse C57BL/6; details: synthetic autoinducing peptide 10 μg with S. aureus 1 × 10^7 CFU, 48 hours
Summary of the method: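 Male C57BL/6 mice, 8 weeks old, shaved and Nair-depilated (2 min), then rested 48 h. S. aureus USA300 LAC (agr type I, from 18 h cultures in 3% TSB at 37°C), 1 × 10^7 CFU in 3% TSB (100 μl), applied with synthetic autoinducing peptide (10 μg, DMSO) on 2-cm2 gauze under Tegaderm to back skin for 48 h. Applied CFU confirmed next day; n = 5.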

[4] = test system: clinical S. aureus strains expressing PSMα; experiment: Protection against clinical S. aureus strains expressing PSMα

S-Y-N-V-c(C-G-G-Y-F) [S. hominis C5 autoinducing peptide]
inhibition of S. aureus agr activity (in words) [1]: potently inhibited S. aureus agr activity in a dose-dependent manner
inhibition of S. aureus agr activity (in words) ([1]; listed as SYNVCGGYF): highly potent inhibitor of S. aureus agr activity
TEWL on murine skin (in words) [2]: inhibited TEWL
Klk6 expression on murine skin (in words) [3]: inhibited TEWL, Klk6
protection against clinical S. aureus strains (in words) [4]: protective against clinical S. aureus strains expressing PSMα
